Data reported in ChEMBL document CHEMBL4052595, “Application of Residual Dipolar Couplings and Selective Quantitative NOE to Establish the Structures of Tetranortriterpenoids from Xylocarpus rumphii” (J Nat Prod, 2017).
Calls of active or inactive are those of the source.

What was measured:
Format in all cases: functional, cell-based
HOP-62 = experiment: Growth inhibition of human HOP62 cells at 10^-5 M incubated for 48 hrs by sulforhodamine B assay
Method in brief: (§1)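 Run in the NCI59 one-dose cell-line screen, with each compound tested at a single concentration of 1 × 10−5 M.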

IGROV-1 = experiment: Growth inhibition of human IGROV1 cells at 10^-5 M incubated for 48 hrs by sulforhodamine B assay; method in brief: as §1
NCI-H23 = experiment: Growth inhibition of human NCI-H23 cells at 10^-5 M incubated for 48 hrs by sulforhodamine B assay; method in brief: as §1
UO-31 = experiment: Growth inhibition of human UO31 cells at 10^-5 M incubated for 48 hrs by sulforhodamine B assay
Method in brief: (§2)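 Tested at a single concentration of 1 × 10−5 M as part of the NCI59 cell-line one-dose screen.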

SK-MEL-2 = experiment: Growth inhibition of human SK-MEL-2 cells at 10^-5 M incubated for 48 hrs by sulforhodamine B assay; method in brief: as §1
SNB-75 = experiment: Growth inhibition of human SNB75 cells at 10^-5 M incubated for 48 hrs by sulforhodamine B assay; method in brief: as §1
RXF 393 = experiment: Growth inhibition of human RXF393 cells at 10^-5 M incubated for 48 hrs by sulforhodamine B assay; method in brief: as §1
UACC-257 = experiment: Growth inhibition of human UACC257 cells at 10^-5 M incubated for 48 hrs by sulforhodamine B assay; method in brief: as §2
SR = experiment: Growth inhibition of human SR cells at 10^-5 M incubated for 48 hrs by sulforhodamine B assay; method in brief: as §1
M14 = experiment: Growth inhibition of human M14 cells at 10^-5 M incubated for 48 hrs by sulforhodamine B assay; method in brief: as §1
SF-268 = experiment: Growth inhibition of human SF268 cells at 10^-5 M incubated for 48 hrs by sulforhodamine B assay; method in brief: as §1
NCI-H226 = experiment: Growth inhibition of human NCI-H226 cells at 10^-5 M incubated for 48 hrs by sulforhodamine B assay; method in brief: as §1
UACC-62 = experiment: Growth inhibition of human UACC62 cells at 10^-5 M incubated for 48 hrs by sulforhodamine B assay; method in brief: as §2
SW-620 = experiment: Growth inhibition of human SW620 cells at 10^-5 M incubated for 48 hrs by sulforhodamine B assay; method in brief: as §2
PC-3 = experiment: Growth inhibition of human PC3 cells at 10^-5 M incubated for 48 hrs by sulforhodamine B assay; method in brief: as §1
SK-MEL-28 = experiment: Growth inhibition of human SK-MEL-28 cells at 10^-5 M incubated for 48 hrs by sulforhodamine B assay; method in brief: as §1
786-0 = experiment: Growth inhibition of human 786-0 cells at 10^-5 M incubated for 48 hrs by sulforhodamine B assay; method in brief: as §1
KM12 = experiment: Growth inhibition of human KM12 cells at 10^-5 M incubated for 48 hrs by sulforhodamine B assay; method in brief: as §1
HT-29 = experiment: Growth inhibition of human HT-29 cells at 10^-5 M incubated for 48 hrs by sulforhodamine B assay; method in brief: as §1
MCF7 = experiment: Growth inhibition of human MCF7 cells at 10^-5 M incubated for 48 hrs by sulforhodamine B assay; method in brief: as §1
SK-MEL-5 = experiment: Growth inhibition of human SK-MEL-5 cells at 10^-5 M incubated for 48 hrs by sulforhodamine B assay; method in brief: as §1
HCT-116 = experiment: Growth inhibition of human HCT116 cells at 10^-5 M incubated for 48 hrs by sulforhodamine B assay; method in brief: as §1
SNB-19 = experiment: Growth inhibition of human SNB19 cells at 10^-5 M incubated for 48 hrs by sulforhodamine B assay; method in brief: as §1
OVCAR-5 = experiment: Growth inhibition of human OVCAR5 cells at 10^-5 M incubated for 48 hrs by sulforhodamine B assay; method in brief: as §1
HOP-92 = experiment: Growth inhibition of human HOP92 cells at 10^-5 M incubated for 48 hrs by sulforhodamine B assay; method in brief: as §1
NCI/ADR-RES = experiment: Growth inhibition of human NCI/ADR-RES cells at 10^-5 M incubated for 48 hrs by sulforhodamine B assay; method in brief: as §1
OVCAR-3 = experiment: Growth inhibition of human OVCAR3 cells at 10^-5 M incubated for 48 hrs by sulforhodamine B assay; method in brief: as §1
NCI-H522 = experiment: Growth inhibition of human NCI-H522 cells at 10^-5 M incubated for 48 hrs by sulforhodamine B assay; method in brief: as §1
CCRF-CEM = experiment: Growth inhibition of human CCRF-CEM cells at 10^-5 M incubated for 48 hrs by sulforhodamine B assay; method in brief: as §1
SN12C = experiment: Growth inhibition of human SN12C cells at 10^-5 M incubated for 48 hrs by sulforhodamine B assay; method in brief: as §1
U-251 = experiment: Growth inhibition of human U251 cells at 10^-5 M incubated for 48 hrs by sulforhodamine B assay; method in brief: as §2
CAKI-1 = experiment: Growth inhibition of human Caki1 cells at 10^-5 M incubated for 48 hrs by sulforhodamine B assay; method in brief: as §1
HL-60(TB) = experiment: Growth inhibition of human HL-60(TB) cells at 10^-5 M incubated for 48 hrs by sulforhodamine B assay
Method in brief: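 Run in the NCI59 cell-line one-dose screen, with each compound tested at a single concentration of 1 × 10−5 M.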

A549 = experiment: Growth inhibition of human A549/ATCC cells at 10^-5 M incubated for 48 hrs by sulforhodamine B assay; method in brief: as §1
HCT-15 = experiment: Growth inhibition of human HCT15 cells at 10^-5 M incubated for 48 hrs by sulforhodamine B assay; method in brief: as §1
K562 = experiment: Growth inhibition of human K562 cells at 10^-5 M incubated for 48 hrs by sulforhodamine B assay; method in brief: as §1
DU-145 = experiment: Growth inhibition of human DU145 cells at 10^-5 M incubated for 48 hrs by sulforhodamine B assay; method in brief: as §1
LOX IMVI = experiment: Growth inhibition of human LOXIMVI cells at 10^-5 M incubated for 48 hrs by sulforhodamine B assay; method in brief: as §1
RPMI-8226 = experiment: Growth inhibition of human RPMI8226 cells at 10^-5 M incubated for 48 hrs by sulforhodamine B assay; method in brief: as §1
ACHN = experiment: Growth inhibition of human ACHN cells at 10^-5 M incubated for 48 hrs by sulforhodamine B assay; method in brief: as §1
OVCAR-8 = experiment: Growth inhibition of human OVCAR8 cells at 10^-5 M incubated for 48 hrs by sulforhodamine B assay; method in brief: as §1
Hs-578T = experiment: Growth inhibition of human Hs 578T cells at 10^-5 M incubated for 48 hrs by sulforhodamine B assay; method in brief: as §1
MOLT-4 = experiment: Growth inhibition of human MOLT4 cells at 10^-5 M incubated for 48 hrs by sulforhodamine B assay; method in brief: as §1
A498 = experiment: Growth inhibition of human A498 cells at 10^-5 M incubated for 48 hrs by sulforhodamine B assay; method in brief: as §1
HCC 2998 = experiment: Growth inhibition of human HCC2998 cells at 10^-5 M incubated for 48 hrs by sulforhodamine B assay; method in brief: as §1
COLO 205 = experiment: Growth inhibition of human COLO205 cells at 10^-5 M incubated for 48 hrs by sulforhodamine B assay; method in brief: as §1
MDA-MB-231 = experiment: Growth inhibition of human MDA-MB-231 cells at 10^-5 M incubated for 48 hrs by sulforhodamine B assay; method in brief: as §1
SF-295 = experiment: Growth inhibition of human SF295 cells at 10^-5 M incubated for 48 hrs by sulforhodamine B assay; method in brief: as §1
NCI-H322M = experiment: Growth inhibition of human NCI-H322M cells at 10^-5 M incubated for 48 hrs by sulforhodamine B assay; method in brief: as §1
TK-10 = experiment: Growth inhibition of human TK10 cells at 10^-5 M incubated for 48 hrs by sulforhodamine B assay; method in brief: as §2
NCI-H460 = experiment: Growth inhibition of human NCI-H460 cells at 10^-5 M incubated for 48 hrs by sulforhodamine B assay; method in brief: as §1
SF-539 = experiment: Growth inhibition of human SF539 cells at 10^-5 M incubated for 48 hrs by sulforhodamine B assay; method in brief: as §1
EKVX = experiment: Growth inhibition of human EKVX cells at 10^-5 M incubated for 48 hrs by sulforhodamine B assay; method in brief: as §1
OVCAR-4 = experiment: Growth inhibition of human OVCAR4 cells at 10^-5 M incubated for 48 hrs by sulforhodamine B assay; method in brief: as §1
MDA-MB-435 = experiment: Growth inhibition of human MDA-MB-435 cells at 10^-5 M incubated for 48 hrs by sulforhodamine B assay; method in brief: as §1
SK-OV-3 = experiment: Growth inhibition of human SKOV3 cells at 10^-5 M incubated for 48 hrs by sulforhodamine B assay; method in brief: as §1
T47D = experiment: Growth inhibition of human T47D cells at 10^-5 M incubated for 48 hrs by sulforhodamine B assay; method in brief: as §2
BT-549 = experiment: Growth inhibition of human BT549 cells at 10^-5 M incubated for 48 hrs by sulforhodamine B assay; method in brief: as §1

Measured: growth inhibition (GI)

CC[C@H](C)C(=O)O[C@@H]1[C@H]2C(=O)[C@](C)([C@H]3CC[C@@]4(C)[C@H](c5ccoc5)OC(=O)C[C@]45O[C@]35[C@@H]2OC(=O)C(C)C)[C@@H](CC(=O)OC)C1(C)C
inactive: HOP-62 | IGROV-1 | NCI-H23 | UO-31 | SK-MEL-2 | SNB-75 | RXF 393 | UACC-257 | SR | M14 | SF-268 | NCI-H226 | UACC-62 | SW-620 | PC-3 | SK-MEL-28 | 786-0 | KM12 | HT-29 | MCF7 | SK-MEL-5 | HCT-116 | SNB-19 | OVCAR-5 | HOP-92 | NCI/ADR-RES | OVCAR-3 | NCI-H522 | CCRF-CEM | SN12C | U-251 | CAKI-1 | HL-60(TB) | A549 | HCT-15 | K562 | DU-145 | LOX IMVI | RPMI-8226 | ACHN | OVCAR-8 | Hs-578T | MOLT-4 | A498 | HCC 2998 | COLO 205 | MDA-MB-231 | SF-295 | NCI-H322M | TK-10 | NCI-H460 | SF-539 | EKVX | OVCAR-4 | MDA-MB-435 | SK-OV-3 | T47D | BT-549

CC[C@H](C)C(=O)O[C@@H]1[C@@H]2[C@@H](OC(=O)[C@@H](C)CC)[C@@]34O[C@]2(O)[C@@](C)([C@@H](CC(=O)OC)C1(C)C)[C@H]3CC[C@]1(C)C4=CC(=O)O[C@H]1C1=CC(O)OC1=O (stereo partly specified)
inactive: HOP-62 | IGROV-1 | NCI-H23 | UO-31 | SK-MEL-2 | SNB-75 | RXF 393 | UACC-257 | SR | M14 | SF-268 | NCI-H226 | UACC-62 | SW-620 | PC-3 | SK-MEL-28 | 786-0 | KM12 | HT-29 | MCF7 | SK-MEL-5 | HCT-116 | SNB-19 | OVCAR-5 | HOP-92 | NCI/ADR-RES | OVCAR-3 | NCI-H522 | CCRF-CEM | SN12C | U-251 | CAKI-1 | HL-60(TB) | A549 | HCT-15 | K562 | DU-145 | LOX IMVI | RPMI-8226 | ACHN | OVCAR-8 | Hs-578T | MOLT-4 | A498 | HCC 2998 | COLO 205 | MDA-MB-231 | SF-295 | NCI-H322M | TK-10 | NCI-H460 | SF-539 | EKVX | OVCAR-4 | MDA-MB-435 | SK-OV-3 | T47D | BT-549
